Compound activity (PubChem)
Most compounds without a hit are left out; they make up all but 4.1% or so of the library.
KCNK3 block: human KCNK3 channel inhibitors, primary screen, CHO cells, FluxOR thallium flux, B-score; Potassium channel subfamily K member 3 (Homo sapiens), O14649; FluxOR fluorescence; active compounds read low; B-score at 10 µM; 0.84% of 340,000 active; AID 602410, 2012;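 active = B-score under library mean minus 4 SD, starting fluorescence ratio at most library mean plus 5 SD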;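 note: more negative B-score means stronger inhibition of thallium flux through KCNK3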
KCNQ1 act: potentiators or activators of KCNQ1 channel, primary screen, cell-based, thallium flux, high-throughput | CHO-K1 KCNQ1, thallium flux FluxOR fluorescence; active compounds read high | B-score at 10 µM | 0.35% of 310,000 active | AID 2648, 2010;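 active = fluorescence ratio B-score, a plate-corrected score, at least three library SD, with initial intensity B-score within 5 SD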
Target sequence (P51787 whole entry, looked up): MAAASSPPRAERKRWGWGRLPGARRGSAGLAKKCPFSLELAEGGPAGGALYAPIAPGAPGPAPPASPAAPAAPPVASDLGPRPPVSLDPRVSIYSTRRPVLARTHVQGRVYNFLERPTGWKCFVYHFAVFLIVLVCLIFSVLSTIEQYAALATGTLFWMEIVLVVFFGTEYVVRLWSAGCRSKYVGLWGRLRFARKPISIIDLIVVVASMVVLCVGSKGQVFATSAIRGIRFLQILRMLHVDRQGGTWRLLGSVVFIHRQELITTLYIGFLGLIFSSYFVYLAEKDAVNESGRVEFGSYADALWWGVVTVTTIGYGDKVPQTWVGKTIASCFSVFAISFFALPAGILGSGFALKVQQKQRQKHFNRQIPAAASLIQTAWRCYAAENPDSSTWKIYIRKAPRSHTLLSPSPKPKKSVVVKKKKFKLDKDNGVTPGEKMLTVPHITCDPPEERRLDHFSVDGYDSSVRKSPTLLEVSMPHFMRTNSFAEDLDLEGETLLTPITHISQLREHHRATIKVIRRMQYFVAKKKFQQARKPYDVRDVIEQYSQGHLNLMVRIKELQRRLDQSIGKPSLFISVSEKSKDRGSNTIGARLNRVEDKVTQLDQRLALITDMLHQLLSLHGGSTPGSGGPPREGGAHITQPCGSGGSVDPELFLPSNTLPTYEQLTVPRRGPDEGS
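Assay system: CHO-K1 cells stably expressing KCNQ1. Medium: assay buffer for compound exposure, DMSO matched across wells. Timing: 37 °C overnight plating, 90-min dark dye load, 20-min compound pretreatment. Signal: kinetic FluxOR fluorescence, 10 s baseline plus 110 s post-stimulus.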
KCNQ1 inh: inhibitors of human KCNQ1 channel, primary screen, cell-based, thallium flux, high-throughput. B-score at 10 µM. CHO-K1 KCNQ1, FluxOR thallium flux fluorescence; active compounds read high. Potassium voltage-gated channel subfamily KQT member 1 (Homo sapiens), P51787. 1.3% of 310,000 active;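 active = compounds whose thallium flux B-score, printed positive for inhibition, exceeds three library SD while starting fluorescence stays within three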;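 note: channel opened by potassium depolarization with thallium stimulus after 20 min compound exposure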
hERG rescue: hERG rescue from dofetilide block, primary screen, cell-based, CHO-hERG, FluxOR thallium flux, dofetilide IC70; Voltage-gated inwardly rectifying potassium channel KCNH2 (Homo sapiens), Q12809; dofetilide IC70 present; activation (rescue from dofetilide block), less the hit threshold, % at 10 µM; 0.51% of 310,000 active; AID 1511, 2009;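 active = activation above the mean of controls blocked by dofetilide plus 5 SD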;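 note: thallium influx through hERG after potassium depolarization seen as dye fluorescence rise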
KCNK9 inh: KCNK9 potassium channel inhibitors, primary screen, HEK293 cells, thallium flux. B-score at 10 µM. Potassium channel subfamily K member 9 (Homo sapiens), Q9NPC2. FluxOR thallium flux fluorescence; active compounds read low. AID 488922, 2010. 1.2% of 310,000 active;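 active = ratio B-score over 3 SD below the library mean, with starting fluorescence within 5 SD of its mean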;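 note: negative B-score means less thallium flux so channel inhibition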
Cl transport mod: KCC2 cotransporter modulators, thallium flux, primary screen, cell-based, HEK293 KCC2, FluoZin-2 fluorescence, MLSMR | Solute carrier family 12 member 5 (Homo sapiens), Q9H2X9 | KCC2 cells, thallium flux FluoZin-2 fluorescence | B-score of Tl+ flux slope (higher = more flux/activation; lower = inhibition) at 10 µM | 2.2% of 190,000 active;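 active = thallium flux slope and its plate-corrected score both differing from the plate sample mean at a set confidence after two filtering rounds, in either direction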;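 note: slope of fluorescence scaled to starting intensity during 10 to 20 s after thallium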
Of the large screens only hits and unclear results are named; the others gave an inactive call.

CC1CCN(CCCNC(=O)c2ccc(Cn3c(=S)[nH]c4ccc(Br)cc4c3=O)cc2)CC1	KCNQ1 inh 8 (no result: KCNK3 block)
CCc1nnc(NC(=O)CSCc2cc(=O)n3ccsc3n2)s1	none (no result: Cl transport mod)
Cc1cc(C)c2[nH]c(=O)c(CN(Cc3ccc4c(c3)OCO4)Cc3nnnn3C3CCCC3)cc2c1	KCNK9 inh -13
Cc1ccc(-n2c(C)cc(C(=O)Cn3nc(C(=O)O)c4ccccc4c3=O)c2C)cc1	none
Oc1c(Cl)cc(Cl)cc1C(C#Cc1ccccc1)N1CCOCC1 (stereo not given)	KCNK9 inh -7.13
CC1=CC(C)(C)n2c(O)c(N=NC(N)=S)c3cccc1c32	Cl transport mod 5.9
COC(=O)c1ccc(CSc2nc3ccccc3c(=O)n2C)o1	none (no result: Cl transport mod)
Cc1ccc(NC(=O)CCNC(=O)c2ccc(Cl)cc2)cc1F	none
Cc1csc2nc(COC(=O)c3ccc(Cl)c([N+](=O)[O-])c3)cc(=O)n12	none (no result: KCNQ1 act, KCNQ1 inh, hERG rescue, KCNK9 inh, Cl transport mod)
c1ccc(Nc2nc(-c3ccccn3)cs2)cc1	none
CCCCC1(Cc2ccc([N+](=O)[O-])cc2)C(=O)N(c2ccccc2)N(c2ccccc2)C1=O	KCNQ1 inh 8
CNc1ccc(/C=C/C(=O)c2ccc3c(c2)OCCO3)cc1[N+](=O)[O-]	KCNQ1 inh 10
CCOC(=O)C1=CN(Cc2cccc(-c3ccc4c(c3)OCO4)c2)S(=O)(=O)N(C)C1C (stereo not given)	none (no result: KCNQ1 act, KCNQ1 inh, hERG rescue, KCNK9 inh, Cl transport mod)
CN(C)c1oc(-c2ccccc2Cl)nc1C#N	none
CCOC(=O)C1(Cc2cccc(OC)c2)CCN(Cc2cccn2-c2nccs2)CC1	none
CCN1CCN(C(=O)C2CCC(=O)N(CCCN3CCCC3=O)C2)CC1 (stereo not given)	none (no result: Cl transport mod)
CC(C)OCCCn1c(=NC(=O)c2ccncc2)c(C#N)cc2c(=O)n3ccccc3nc21	none (no result: Cl transport mod)
Cn1c(N)c(C(=O)COC(=O)/C=C/c2cccc(Cl)c2)c(=O)n(C)c1=O	none (no result: KCNQ1 act, KCNQ1 inh, hERG rescue, KCNK9 inh, Cl transport mod)
CC1CCCN(C(=O)C2CCN(S(=O)(=O)c3cccs3)CC2)C1 (stereo not given)	none (no result: KCNQ1 act, KCNQ1 inh, hERG rescue, KCNK9 inh, Cl transport mod)
COC(=O)c1ccccc1NC(=S)NC(NC(=O)c1ccco1)C(Cl)(Cl)Cl (stereo not given)	KCNQ1 act 8 (no result: Cl transport mod)
Cc1ccc(Cn2ncc3c(NN)ncnc32)cc1	KCNQ1 act 15 (no result: Cl transport mod)
Cc1ccc(Nc2nc(-c3cccs3)cs2)nc1	hERG rescue 6.1
CCOc1ccc(C(=O)C(CCC(CN(C)C)C(=O)c2ccc(OCC)cc2)CN(C)C)cc1 (stereo not given)	KCNQ1 act 8
Cc1ccccc1NC(=O)c1cc(C(=O)c2cc(Cl)ccc2O)cn(-c2ccccc2C)c1=O	KCNQ1 inh 9
CN(CCc1ccccc1)C(=O)c1ccc(NC(=O)Cc2cccc(NC(=O)C3CCN(C(=O)c4ccccc4)CC3)c2)cc1	none (no result: KCNQ1 act, KCNQ1 inh, hERG rescue, KCNK9 inh, Cl transport mod)
CC1CN(C(=O)CCn2c(=O)oc3ccccc32)CC(C)O1 (stereo not given)	KCNK3 block -9 (no result: Cl transport mod)
CCc1ccc(N2CC(C(=O)N3CCN(c4ccccn4)CC3)CC2=O)cc1 (stereo not given)	none (no result: Cl transport mod)
CCOC(=O)c1cnc(-n2nc(C)cc2C)nc1NNc1cc(-c2ccccc2)nc(C)n1	KCNQ1 inh 6 (no result: KCNK3 block)
CCN(CC)CCn1c(OC)cc(=O)[nH]c1=O	KCNQ1 act 7
O=C(Nc1ccccc1)N(O)c1ccc(Cl)cc1	KCNQ1 inh 6 (no result: Cl transport mod)
COc1ccc(C(=O)CC(=O)C(=O)Nc2ccccc2C(F)(F)F)cc1	KCNQ1 act 12, hERG rescue 7.8 (no result: Cl transport mod)
CCCCCNCC(=O)Nc1cc(C(F)(F)F)ccc1OCCOC	KCNK9 inh -8.5
CCC(C)NC(=O)CCn1c(=O)c2cccn2c2ccc(F)cc21 (stereo not given)	none (no result: Cl transport mod)
O=C(NNC(=S)NCCc1ccccc1)c1ccc(Br)s1	KCNQ1 inh 8
CC(C)OCCCn1c(=S)[nH]c2cc3c(cc2c1=O)OCO3	Cl transport mod 12
COc1ccc(CNS(=O)(=O)c2ccc(F)c(C(=O)Nc3ccc(OC)cc3)c2)cc1	hERG rescue 4.8
FC(F)(F)c1ccc(N2CCOCC2)c(Nc2nc3ccccc3n3cnnc23)c1	KCNK9 inh -7.15 (no result: Cl transport mod)
O=C(NNc1c2ccccc2nc2ccccc12)c1cccc(O)c1	none
CCOc1ccc(S(=O)(=O)N2CCN(C(=O)c3cc4ccccc4o3)CC2)cc1	none (no result: KCNQ1 act, KCNQ1 inh, hERG rescue, KCNK9 inh, Cl transport mod)
O=C1NC(=O)C(Cc2ccc(Cl)cc2)(c2ccccc2)N1 (stereo not given)	none (no result: KCNQ1 act, KCNQ1 inh, hERG rescue, KCNK9 inh, Cl transport mod)
Cc1ccn2c(NC(=O)C(C)(C)Oc3ccc(Cl)cc3)c(-c3cccs3)nc2c1	KCNK9 inh -7.4
CCOC(=O)c1c(-c2ccc(C)o2)csc1NC(=O)COC(=O)c1cccs1	KCNK9 inh -6.7
CCOC(=O)CC1(NC(=O)C2CCC(=O)N(Cc3ccccc3OC)C2)CCCCC1 (stereo not given)	none (no result: Cl transport mod)
CCCCCn1nc(C(=O)N2CCc3ccccc32)c2ccccc2c1=O	KCNK3 block -10 (no result: KCNQ1 act, KCNQ1 inh, hERG rescue, KCNK9 inh, Cl transport mod)
Cc1oc(-c2cccs2)nc1CNC[C@H]1O[C@@H](n2cnc(C(N)=O)n2)[C@H](O)[C@@H]1O	none (no result: KCNQ1 act, KCNQ1 inh, hERG rescue, KCNK9 inh, Cl transport mod)
COc1ccc(S(=O)(=O)N(C)C[C@H]2Oc3ccc(NC(=O)NC4CCCCC4)cc3C(=O)N([C@H](C)CO)C[C@@H]2C)cc1	none (no result: KCNQ1 act, KCNQ1 inh, hERG rescue, KCNK9 inh, Cl transport mod)
CC1(C)Cc2c(ccc3ccccc23)C2=C(C(=O)N3CCCC3)C(=O)C(=O)N21	hERG rescue 5.1
COc1cc2c(cc1NC(=O)c1cccnc1)CCCC2	none (no result: Cl transport mod)
COc1ccccc1-n1cc(-c2ccc([N+](=O)[O-])cc2)[nH]c1=S	none
CCN(C(=O)COC(=O)CC1CCCCC1)c1c(N)n(Cc2ccccc2)c(=O)[nH]c1=O	none (no result: KCNQ1 act, KCNQ1 inh, hERG rescue, KCNK9 inh, Cl transport mod)
O=C(Nc1ccccc1N1CCCCC1)c1ccc([N+](=O)[O-])o1	none (no result: KCNQ1 act, KCNQ1 inh, hERG rescue, KCNK9 inh, Cl transport mod)
COc1cc(C(=O)CCN2CCC(c3ccccc3)C2)cc(OC)c1OC (stereo not given)	KCNQ1 act 11
CCOC(=O)C1CCN(CCC(=O)Nc2ccc(Cl)cc2)CC1	none
COc1ccc(-c2cc(N)n(S(=O)(=O)c3c(F)c(F)c(F)c(F)c3F)n2)cc1OC	KCNK3 block -11, KCNQ1 act 8 (no result: Cl transport mod)
O=C(NC(=S)Nc1ccc(CN2CCOCC2)cc1)c1ccc(-c2cccc(Cl)c2)o1	KCNQ1 act 20
Cc1nn(C)c(C(=O)NC(=S)Nc2ccc([N+](=O)[O-])cc2)c1Cl	KCNQ1 act 34, hERG rescue 43 (no result: Cl transport mod)
COc1cc(NCCCn2cnc3c(OCc4ccccc4)ncnc32)cc(OC)c1OC	none (no result: KCNQ1 act, KCNQ1 inh, hERG rescue, KCNK9 inh, Cl transport mod)
Cc1ccc2c(CSc3nc4ccccc4c(=O)n3CCCO)cc(=O)oc2c1	KCNK3 block -9.07 (no result: KCNQ1 act, KCNQ1 inh, hERG rescue, KCNK9 inh, Cl transport mod)
CCOC(=O)C1=C(C)N=C2c3ccccc3C(=O)C2C1c1ccc(Cl)cc1 (stereo not given)	KCNK3 block -10, KCNK9 inh -8
CCCCCOc1ccc(NC(=O)CSc2cccc3cccnc23)cc1	Cl transport mod 5.4
